# A selection: hits, their analogues and other compounds. The true share with any hit is near 2.3%.
# TAAR1 antag – human TAAR1 antagonists, primary screen, Fluo-8 calcium fluorescence, CHO RD-HGA16 cells; Trace amine-associated receptor 1 (Homo sapiens), Q96RJ0; antagonist; inhibition, % at 3 µM; hit rate 1.5% among 360,000;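 active = inhibition above a per-plate cutoff, the mean inhibition of test compounds on that plate plus 3 SD, cut at about 49% in these data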;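 also: 0% = DMSO plus EC80 beta-PEA response and 100% = DMSO alone without agonist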
# Target sequence (Q96RJ0 whole entry, looked up): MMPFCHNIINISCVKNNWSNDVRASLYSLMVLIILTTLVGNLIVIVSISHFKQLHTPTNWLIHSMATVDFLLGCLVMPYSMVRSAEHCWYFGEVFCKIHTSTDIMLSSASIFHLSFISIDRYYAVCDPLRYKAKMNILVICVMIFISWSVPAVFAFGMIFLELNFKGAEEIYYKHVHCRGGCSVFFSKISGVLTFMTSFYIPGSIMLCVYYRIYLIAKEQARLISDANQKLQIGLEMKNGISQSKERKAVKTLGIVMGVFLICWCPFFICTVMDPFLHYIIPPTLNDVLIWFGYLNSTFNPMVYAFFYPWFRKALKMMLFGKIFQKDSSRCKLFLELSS
#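 System: CHO RD-HGA16 cells bearing hTAAR1. Reagent: EC80 β-phenethylamine stimulus. Schedule: seeding 17-24 h prior, 75-min 37 °C, 30-min RT dye loading. Signal: Fluo-8 intracellular calcium dye fluorescence, real-time kinetic reads. Read-out: % inhibition from peak post-agonist over basal fluorescence ratio. Benchmarks: vehicle wells and EC80 agonist wells. Replicates: n of 1.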
# V1R ag counter – agonists of human V1a receptor, primary screen, counter-screen for OXTR agonist project, fluorescence, CHO-V1R cells; hit rate 0.25% among 320,000; activation, % at 3 µM; Fluo-8 calcium fluorescence, agonist mode; 0% DMSO, 100% 3 nM vasopressin; AID 2797, 2010; Vasopressin V1a receptor (Homo sapiens), P37288;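 active = activation above the mean activation of all tested compounds plus 3 SD, per screening run, cut at about 20% in these data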;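 also: signal is peak over basal fluorescence ratio across a 100 second FLIPR read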
# Target sequence (P37288 whole entry, looked up): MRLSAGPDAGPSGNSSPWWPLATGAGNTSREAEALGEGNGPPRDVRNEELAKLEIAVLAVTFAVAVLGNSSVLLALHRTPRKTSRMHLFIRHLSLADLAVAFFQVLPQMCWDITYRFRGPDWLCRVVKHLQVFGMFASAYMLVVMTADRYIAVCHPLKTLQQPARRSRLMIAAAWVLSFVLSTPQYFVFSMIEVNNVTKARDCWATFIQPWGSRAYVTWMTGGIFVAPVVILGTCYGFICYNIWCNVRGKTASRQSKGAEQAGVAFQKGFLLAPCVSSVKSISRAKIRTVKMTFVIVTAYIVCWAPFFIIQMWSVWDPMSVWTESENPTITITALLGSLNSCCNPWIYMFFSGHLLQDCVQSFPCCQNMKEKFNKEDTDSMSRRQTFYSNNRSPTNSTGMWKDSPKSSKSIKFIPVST
# OXTR ag – human OXTR agonists, primary screen, fluorescence, CHO-OTR cells, Fluo-8 calcium; Oxytocin receptor (Homo sapiens), P30559; Fluo-8 calcium fluorescence; normalized: DMSO 0%, oxytocin 100%; activation, % at 3 µM; hit rate 0.32% among 320,000; AID 2435, 2010;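 active = activation above the mean of all tested compounds plus 3 SD, cutoff set per screening run, cut at about 20% in these data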;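 also: peak over basal fluorescence ratio from a 100 s FLIPR kinetic read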
# TAAR1 ag – human TAAR1 agonists, primary screen, Fluo-8 calcium fluorescence, CHO RD-HGA16 cells | hit rate 0.99% among 360,000 | vehicle wells 0%, saturating PEA agonist 100% | activation, % at 3 µM | AID 624467, 2012;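 active = activation above the mean activation of all test compounds in the run plus 3 SD, cut at about 38% in these data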
#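 Test system: RD-HGA16 (CHO) cells co-expressing Gα16 and hTAAR1; dosing: one-point dosing at 3 µM (nominal); timing: 17-24 h seeding, 75 min 37 °C dye, 30 min RT; signal: kinetic Fluo-8 calcium fluorescence; read-out basis: % activation relative to PEA EC100 response; controls: DMSO and PEA EC100; replicates: n 1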
# OXTR potentiate – human OXTR potentiators, primary screen, fluorescence, CHO-OTR cells, Fluo-8 calcium; Oxytocin receptor (Homo sapiens), P30559; Fluo-8 calcium fluorescence, potentiator mode; 0% = oxytocin EC15, 100% = EC100; activation, % at 3 µM; hit rate 0.061% among 320,000; AID 2445, 2010;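 active = activation above that plate's cutoff, the mean activation of tested compounds plus 3 SD, cut at about 6.6% in these data, passing the limit was not always enough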;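 also: 100% uses oxytocin at 75 nM as the full agonist control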
#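 Assay system: CHO-OTR cells, human receptor / Also added: oxytocin at about EC15, sub-maximal agonist stimulus / Dosing: single dose, 3.0 µM nominal final compound concentration / Incubation: 6 min pre-incubation, 100 s read / Technique: Fluo-8 calcium dye fluorescence / Read-out: % activation vs EC15 and EC100 oxytocin / Benchmarks: EC15 oxytocin low, 75 nM oxytocin high / Replicates: singlicate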
# TAAR1 ag conf – human TAAR1 agonists, retest of hits, confirmation, Fluo-8 calcium fluorescence, CHO RD-HGA16 cells; shares compounds with TAAR1 ag; scaled: DMSO 0%, maximal phenethylamine 100%; activation, % at 3 µM; hit rate 82% among 2,400;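 active = activation above a cutoff set at the run's mean compound activation plus 3 SD, cut at about 39% in these data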
# Ga16 nonsel ag – nonselective calcium mobilization agonists, CHO-Ga16 cells, counter-screen for hTAAR1 agonist project, cell-based, fluorescence, CHO-Ga16 parental line | Fluo-8 calcium fluorescence; normalized to maximal ATP response, DMSO zero | activation, % at 3 µM | shares compounds with TAAR1 ag | hit rate 50% among 2,400;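 active = activation above the run cutoff, the mean activation over all tested wells plus 3 SD, cut at about 12% in these data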;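 also: 0% = DMSO wells and 100% = maximal ATP response on the peak over basal ratio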
# TAAR1 desens – TAAR1 desensitization by agonist hits, confirmation, counter-screen for TAAR1 agonist project, cell-based, fluorescence, tachyphylaxis. shares compounds with TAAR1 ag. CHO RD-HGA16 hTAAR1, Fluo-8 calcium, beta-PEA response inhibition. inhibition, % at 3 µM. hit rate 46% among 2,400;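 active = inhibition above the run cutoff, the mean inhibition of all test compounds plus 3 SD, cut at about 49% in these data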;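 also: beta-PEA stimulus applied at its EC80; loss of beta-PEA calcium signal after compound pretreatment read as receptor desensitization; 0% = DMSO with beta-PEA at EC80 and 100% = DMSO alone without agonist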
# Ga16 antag count – inhibition of ATP-evoked calcium response in CHO-Ga16 cells, counter-screen for TAAR1 agonist project, cell-based, fluorescence; shares compounds with TAAR1 ag; inhibition, % at 3 µM; CHO-Ga16 ATP-induced calcium, Fluo-8 fluorescence; hit rate 39% among 2,400;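 active = inhibition above the plate's mean compound inhibition plus 3 SD, computed per plate, cut at about 22% in these data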;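 also: 0% = EC80 ATP with DMSO and 100% = DMSO wells without ATP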
# * marks the source's active call; other numbers are inactive results; · = not tested or not shown.
SMILES,TAAR1 antag,V1R ag counter,OXTR ag,TAAR1 ag,OXTR potentiate,TAAR1 ag conf,Ga16 nonsel ag,TAAR1 desens,Ga16 antag count
Cc1nc(N)nc(N)c1/C=C/C(C)(C)c1ccc(Cl)cc1,40,·,·,53*,·,72*,42*,72*,48*
CN(C)CCN(C(=O)c1ccc(S(=O)(=O)N2CCCC2)cc1)c1nc2ccc(Br)cc2s1,-20,2,2,7,-8,·,·,·,·
Cc1ccc(OCC(=O)NNC(=S)NC(=O)c2cccs2)c(C)c1,-12,·,·,0,·,·,·,·,·
COc1cccc(NC(=O)CC2Oc3ccccc3NC2=O)c1 (stereo not given),12,2,1,-2,-5,·,·,·,·
CCCCC(=O)Nc1ccc(C(=O)Nc2nc(CC(=O)OCC)cs2)cc1,20,6,3,16,-5,·,·,·,·
CCCc1cc(=O)[nH]c2nnc(SCC(=O)NCc3ccc4c(c3)OCO4)n12,-10,0,0,0,-6,·,·,·,·
O=c1c2ccsc2ncn1Cc1ccccc1F,-9,0,-1,2,-13,·,·,·,·
Cc1cc(/C=N/NC(=O)CC2(C)OCCO2)c(C)n1-c1cc(Cl)cc(Cl)c1,4,0,15,72*,-14,84*,50*,5,1
O=C(N[C@@H](Cc1cccnc1)C(=O)N1CCC[C@H]1C(=O)NCCc1ccccc1Cl)c1ccc(Cl)cc1Cl,66*,·,·,65*,·,72*,1,89*,-1
COc1ccc(NC(=O)N2CCc3ccccc3C2)cc1,-11,·,·,52*,·,47*,1,-2,-3
COc1cccc(-c2c(C(=O)N/N=C/c3ccc(C)s3)nnn2-c2nonc2N)c1,17,8,5,65*,-3,87*,44*,40,12
Cc1ccc(S(=O)(=O)Nn2c(O)c(C=C3N=c4ccccc4=N3)sc2=S)cc1,33,1,1,11,-3,·,·,·,·
CCOc1ccc2ncc(S(=O)(=O)c3ccccc3)c(N3CCN(c4ccccc4)CC3)c2c1,-26,0,0,0,-4,·,·,·,·
O=c1c2cc(Br)ccc2nc(-c2ccc(Cl)cc2)n1O,-13,1,1,6,-1,·,·,·,·
CN(C)c1ccc(-c2csc(C(O)c3ccc(F)cc3)n2)cc1 (stereo not given),91*,·,·,77*,·,90*,59*,98*,73*
Cc1cccc(N2CCN(C(=S)Nc3ccc4nc(N5CCN(C)CC5)cc(C)c4c3)CC2C)c1 (stereo not given),85*,1,6,93*,-5,103*,44*,94*,35*
CCOC(=O)/C(C(=Nc1ccccc1)Nc1ccccc1)=C(\C)O,-16,-2,-2,-3,1,·,·,·,·
COc1ccc(C)cc1NC(=O)n1ncc2c(C)cccc21,3,0,0,1,-3,·,·,·,·
CCC(CC)C(=O)Nc1cccc(C(=O)Nc2ccc(OC)cc2[N+](=O)[O-])c1,77*,2,10,78*,-7,45*,6,38,12
Cc1cc(Nc2ccc(Cl)cc2)nc(N)n1,16,0,-1,53*,-8,61*,1,37,6
CCOC(=O)NC(NCCc1ccccc1)(C(F)(F)F)C(F)(F)F,87*,0,-1,87*,0,98*,15*,87*,-8
CC1(c2ccc(OC(F)F)cc2)NC(=O)N(CC(=O)c2ccc3c(c2)OCO3)C1=O (stereo not given),96*,39*,41*,136*,-22,118*,81*,102*,49*
Cc1nn(-c2ccccc2)c(C)c1NC(=O)COC(=O)c1ccc(NC(=O)CC#N)cc1,28,3,1,11,-7,·,·,·,·
COc1cccc(C(=O)N[C@@H](Cc2cccnc2)C(=O)N2CCC[C@H]2C(=O)NCCc2ccccc2Cl)c1,71*,·,·,67*,·,83*,9,93*,10
CCN(CC)CCNC(=O)c1ccc(Cl)c(S(=O)(=O)Nc2ccccc2OC)c1,9,0,2,8,2,·,·,·,·
SMILES,TAAR1 antag,V1R ag counter,OXTR ag,TAAR1 ag,OXTR potentiate,TAAR1 ag conf,Ga16 nonsel ag,TAAR1 desens,Ga16 antag count
CCCOc1ccc(C(=O)NNC(=S)NC(=O)c2ccccc2)cc1,106*,115*,101*,161*,-27,147*,117*,106*,95*
Cc1cc(C(=O)c2cccs2)c(N)s1,-6,0,-1,7,-8,·,·,·,·
Cc1cc(C)nc(OC(C(=O)O)C(OCCC(C)C)(c2ccccc2)c2ccccc2)n1 (stereo not given),18,-1,-2,89*,-3,127*,92*,30,13
CC1(C(=O)NS(=O)(=O)c2cccc(C#N)c2)CCN1C(=O)CC1CCCC1 (stereo not given),1,·,·,0,·,·,·,·,·
CCc1nc2ccccc2c(C(=O)OCC(=O)C(C)(C)C)c1C,7,-1,-3,5,-2,·,·,·,·
NC(Cc1ccc(Cl)cc1)c1csc(Nc2cc(Oc3ccccc3)ncn2)n1 (stereo not given),28,·,·,34,·,·,·,·,·
CC1(c2ccc([N+](=O)[O-])cc2)NC(=O)N(CC(=O)c2ccc3c(c2)OCO3)C1=O (stereo not given),47,23*,34*,90*,-20,117*,70*,76*,37*
CN1CCN(c2ccc(NC(=O)c3ccc([N+](=O)[O-])o3)cc2Cl)CC1,4,0,2,45*,0,55*,1,28,12
CCc1cc(C(=O)Cc2cnn(-c3ccccc3)c2)c(O)cc1O,63*,10,19,49*,-23,50*,48*,80*,52*

# Source: PubChem BioAssay (The Scripps Research Institute Molecular Screening Center)
